Experimental data from ChEMBL document CHEMBL1135980, “Novel angular benzophenazines: dual topoisomerase I and topoisomerase II inhibitors as potential anticancer agents” (J Med Chem, 2002).

Legend:
[1] = test system: NCI-H69; experiment: Cytotoxicity measured using the H69 parental (H69/P) human small cell lung carcinoma cell line; type: functional, cell-based
Method in brief: (§1)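 H69/P (parental) or H69/LX4 (P-glycoprotein-overexpressing) human SCLC cells; compound added, then 5-6 days incubation; proliferation read with Alamar Blue.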

[2] = test system: NCI-H69; experiment: Rf is the resistance factor and is the ratio of the IC50 on the resistant cell line over the IC50 on the parental H69/P cell line; type: functional, Homo sapiens
Method in brief: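 Resistance factor computed as IC50 in H69/LX4 (Pgp-overexpressing) divided by IC50 in H69/P. Both IC50s come from a 5-6 day Alamar Blue proliferation assay.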

[3] = test system: NCI-H69; experiment: Cytotoxicity measured using the drug resistant, P-glycoprotein (Pgp) expressing human small cell lung carcinoma cell line H69/LX4; type: functional, cell-based; method in brief: as §1

CN(C)CCNC(=O)c1cccc2nc3ccc4c(Cl)cccc4c3nc12
IC50 [1]: 117 nM | Rf [2]: 1.4 | IC50 [3]: 159 nM

COc1cccc2c1ccc1nc3cccc(C(=O)N[C@@H]4CCN(C)C4)c3nc12
IC50 [1]: 79 nM | Rf [2]: 1.6 | IC50 [3]: 128 nM

COc1ccc2ccc3nc4cccc(C(=O)NCCN(C)C)c4nc3c2c1
IC50 [1]: 110 nM | Rf [2]: 1 | IC50 [3]: 112 nM

CC(=O)COc1cccc2c1ccc1nc3cccc(C(=O)NCCN(C)C)c3nc12
IC50 [1]: 45 nM | Rf [2]: 3.1 | IC50 [3]: 138 nM

COc1cccc2c1ccc1nc3cccc(C(=O)NC(C)(C)CN(C)C)c3nc12
IC50 [1]: 435 nM | Rf [2]: 1.5 | IC50 [3]: 642 nM

CN(C)CCNC(=O)c1cccc2nc3ccc4c(OCC#N)cccc4c3nc12
IC50 [1]: 28 nM | Rf [2]: 0.9 | IC50 [3]: 24 nM

COc1cccc2c1ccc1nc3ccc(N)c(C(=O)NCCN(C)C)c3nc12
IC50 [1]: 34 nM | Rf [2]: 0.85 | IC50 [3]: 29 nM

COc1cccc2c1ccc1nc3cc(Cl)cc(C(=O)NCCN(C)C)c3nc12
IC50 [1]: 20 nM | Rf [2]: 1 | IC50 [3]: 21 nM

CCN(CC)CCNC(=O)c1cccc2nc3ccc4c(OC)cccc4c3nc12
IC50 [1]: 412 nM | Rf [2]: 2.4 | IC50 [3]: 1000 nM

COc1cccc2c1ccc1nc3cccc(C(=O)NCCN4CCCC4)c3nc12
IC50 [1]: 40 nM | Rf [2]: 1.9 | IC50 [3]: 77 nM

CN(C)CCNC(=O)c1c(O)ccc2nc3ccc4c(O)cccc4c3nc12
IC50 [1]: 19 nM | Rf [2]: 1.3 | IC50 [3]: 25 nM

COc1cccc2c1ccc1nc3cc(Br)cc(C(=O)NCCN(C)C)c3nc12
IC50 [1]: 159 nM | Rf [2]: 0.6 | IC50 [3]: 100 nM

CC(C)Oc1cccc2c1ccc1nc3cccc(C(=O)NCCN(C)C)c3nc12
IC50 [1]: 420 nM | Rf [2]: 2.1 | IC50 [3]: 874 nM

COc1cccc2c1ccc1nc3cccc(C(=O)NC(C)CN(C)C)c3nc12 (centres undefined)
IC50 [1]: 30 nM | Rf [2]: 1.4 | IC50 [3]: 44 nM

CN(C)CCNC(=O)c1cccc2nc3ccc4c(C#N)cccc4c3nc12
IC50 [1]: 101 nM | Rf [2]: 1.5 | IC50 [3]: 147 nM

CN(C)CCNC(=O)c1cccc2nc3ccc4c(OCC(N)=O)cccc4c3nc12
IC50 [1]: 89 nM | Rf [2]: 3.7 | IC50 [3]: 328 nM

COc1ccc2nc3ccc4c(OC)cccc4c3nc2c1C(=O)NCCN(C)C
IC50 [1]: 2640 nM | Rf [2]: 1.4 | IC50 [3]: 3620 nM

CN(C)CCNC(=O)c1cccc2nc3ccc4c(F)cccc4c3nc12
IC50 [1]: 111 nM | Rf [2]: 0.7 | IC50 [3]: 78 nM

COc1cccc2c1ccc1nc3c(C)ccc(C(=O)NCCN(C)C)c3nc12
IC50 [1]: 87 nM | Rf [2]: 1.9 | IC50 [3]: 168 nM

COc1ccc2c(ccc3nc4cccc(C(=O)NCCN(C)C)c4nc32)c1OC
IC50 [1]: 436 nM | Rf [2]: 1.8 | IC50 [3]: 804 nM

CNCCNC(=O)c1cccc2nc3ccc4c(OC)cccc4c3nc12
IC50 [1]: 99 nM | Rf [2]: 2.4 | IC50 [3]: 234 nM

CN(C)CCCOc1cccc2c1ccc1nc3cccc(C(=O)NCCN(C)C)c3nc12
IC50 [1]: 116 nM | Rf [2]: 0.8 | IC50 [3]: 91 nM

COc1cccc2c1ccc1nc3cccc(C(=O)NCC(O)CN)c3nc12 (centres undefined)
IC50 [1]: 515 nM | Rf [2]: >9.7 | IC50 [3]: > 5000 nM

CN(C)CCNC(=O)c1cccc2nc3ccc4ccc([N+](=O)[O-])cc4c3nc12
IC50 [1]: 94 nM | Rf [2]: 1.1 | IC50 [3]: 102 nM

COC(=O)C(CN(C)C)NC(=O)c1cccc2nc3ccc4c(OC)cccc4c3nc12 (centres undefined)
IC50 [1]: 468 nM | Rf [2]: >10 | IC50 [3]: > 5000 nM

COc1cccc2c1ccc1nc3cccc(C(=O)NCCCN(C)C)c3nc12
IC50 [1]: 470 nM | Rf [2]: 1.3 | IC50 [3]: 597 nM

CC(=O)Nc1cccc2c1ccc1nc3cccc(C(=O)NCCN(C)C)c3nc12
IC50 [1]: 468 nM | Rf [2]: >10.7 | IC50 [3]: > 5000 nM

CN(C)CCNC(=O)c1cccc2nc3ccc4c(OCc5ccccc5)cccc4c3nc12
IC50 [1]: 556 nM | Rf [2]: 1.6 | IC50 [3]: 882 nM

COc1cccc2c1ccc1nc3cccc(C(=O)N[C@H](CO)CN(C)C)c3nc12
IC50 [1]: 20 nM | Rf [2]: 1.2 | IC50 [3]: 25 nM

COc1cccc2c1ccc1nc3cccc(C(=O)NCCN4CCCCC4)c3nc12
IC50 [1]: 156 nM | Rf [2]: 2.1 | IC50 [3]: 330 nM

CN(C)CCNC(=O)c1cccc2nc3ccc4cc([N+](=O)[O-])ccc4c3nc12
IC50 [1]: 49 nM | Rf [2]: 1.4 | IC50 [3]: 69 nM

CN(C)CCNC(=O)c1cccc2nc3ccc4c(NCC#N)cccc4c3nc12
IC50 [1]: 103 nM | Rf [2]: 1.5 | IC50 [3]: 155 nM

COc1cccc2c1ccc1nc3cccc(C(=O)NCC(CN(C)C)N(C)C)c3nc12 (centres undefined)
IC50 [1]: 126 nM | Rf [2]: 3.8 | IC50 [3]: 480 nM
